{"source": "paper PMC10949176", "about": "(Clinical and Translational Science, 2024)", "key": {"[1]": {"system": "CYP2B6 mRNA (marker of CAR)", "test": "mRNA induction in sandwich cultured hepatocytes", "type": "cell-based, human", "conditions": "RIS qualified donor HH1103, sandwich cultured hepatocytes, 48 h"}, "[2]": {"system": "palbociclib metabolic pathways in co‐culture human hepatocyte models", "type": "in vitro ADME"}, "SULT2A1 [3]": {"target": "T1, SULT2A1 (Homo sapiens, UniProt Q06520)", "T1 sequence (Q06520 1-285)": "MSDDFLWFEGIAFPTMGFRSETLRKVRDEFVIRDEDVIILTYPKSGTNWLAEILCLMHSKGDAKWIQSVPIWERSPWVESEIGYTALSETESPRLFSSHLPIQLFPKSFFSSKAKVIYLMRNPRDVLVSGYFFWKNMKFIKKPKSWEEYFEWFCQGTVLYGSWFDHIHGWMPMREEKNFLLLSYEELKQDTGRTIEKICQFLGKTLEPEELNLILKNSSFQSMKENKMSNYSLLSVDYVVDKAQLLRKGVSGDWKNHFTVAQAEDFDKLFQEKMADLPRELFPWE", "test": "ARV-471 inhibition of recombinant SULT2A1", "type": "biochemical", "conditions": "rSULT2A1 IC50 (DHEAS formation)", "how_it_was_run": "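Recombinant human SULT2A1 incubated with varying test compound concentrations. Read-out was formation of DHEAS, with IC50 derived from the concentration response. Mean of three.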"}, "[4]": {"system": "palbociclib intrinsic clearance in Hμrel co‐culture hepatocytes", "test": "Impact of ARV-471 on intrinsic clearance of palbociclib in Hμrel", "type": "in vitro ADME, human", "conditions": "at ~3 μM ARV‐471"}, "CYP3A": {"system": "CYP3A", "test": "CYP3A activity in Hμrel with ARV-471", "type": "cell-based, human"}, "[5]": {"conditions": "ref https://endpts.com/arvinas‐reports‐delay‐for‐pfizer‐partnered‐protein‐degradation‐program/, cited from earlier work"}, "SULT2A1 [6]": {"target": "T1, SULT2A1", "test": "ARV-471 inhibition of SULT2A1 in Hμrel", "type": "cell-based", "conditions": "Hμrel IC50 (DHEAS formation, SULT2A1), Hμrel model", "how_it_was_run": "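Hμrel co-culture of mixed-gender, five-donor pooled hepatocytes, acclimated 24 h at 37°C, 5% CO₂, exposed to varying test compound concentrations. […] DHEAS formation was measured and IC50 derived. Mean of three.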"}, "palbociclib sulfation": {"system": "palbociclib sulfation", "test": "Formation of palbociclib sulfate in Hμrel with ARV-471", "type": "cell-based, human"}, "recombinant SULT2B1": {"system": "recombinant SULT2B1", "test": "Recombinant SULT inhibition by ABT, SULT2B1", "type": "biochemical", "conditions": "1 mM ABT, raloxifene probe substrate, data not shown"}, "recombinant SULT1C4": {"system": "recombinant SULT1C4", "test": "Recombinant SULT inhibition by ABT, SULT1C4", "type": "biochemical", "conditions": "1 mM ABT, raloxifene probe substrate, data not shown"}, "recombinant SULT1B1": {"system": "recombinant SULT1B1", "test": "Recombinant SULT inhibition by ABT, SULT1B1", "type": "biochemical", "conditions": "1 mM ABT, raloxifene probe substrate, data not shown"}, "SULT2A1 [7]": {"target": "T1, SULT2A1", "test": "Recombinant SULT inhibition by ABT, SULT2A1", "type": "biochemical", "conditions": "1 mM ABT, raloxifene probe substrate, data not shown"}, "UGT1A6": {"target": "UGT1A6 (Homo sapiens, UniProt P19224)", "sequence (P19224 27-532)": "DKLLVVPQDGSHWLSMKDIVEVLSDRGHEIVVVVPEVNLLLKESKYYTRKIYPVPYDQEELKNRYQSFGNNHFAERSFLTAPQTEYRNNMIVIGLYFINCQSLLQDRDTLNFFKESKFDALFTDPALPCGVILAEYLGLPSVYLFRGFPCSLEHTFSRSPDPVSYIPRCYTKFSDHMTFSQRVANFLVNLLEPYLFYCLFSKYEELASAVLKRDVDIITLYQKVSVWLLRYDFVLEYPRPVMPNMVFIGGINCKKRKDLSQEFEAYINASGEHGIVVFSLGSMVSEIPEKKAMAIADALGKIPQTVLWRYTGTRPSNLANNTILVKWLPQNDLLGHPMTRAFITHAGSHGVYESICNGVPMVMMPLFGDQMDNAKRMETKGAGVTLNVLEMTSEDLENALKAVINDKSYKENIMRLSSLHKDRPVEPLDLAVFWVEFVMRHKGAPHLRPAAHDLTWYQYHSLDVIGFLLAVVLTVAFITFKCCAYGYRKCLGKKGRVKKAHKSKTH", "test": "UGT inhibition in suspension human hepatocytes", "type": "cell-based", "conditions": "UGT1A6, Serotonin 1715 μM, unbound"}, "UGT1A1": {"target": "UGT1A1 (Homo sapiens, UniProt P22309)", "sequence (P22309 26-533)": "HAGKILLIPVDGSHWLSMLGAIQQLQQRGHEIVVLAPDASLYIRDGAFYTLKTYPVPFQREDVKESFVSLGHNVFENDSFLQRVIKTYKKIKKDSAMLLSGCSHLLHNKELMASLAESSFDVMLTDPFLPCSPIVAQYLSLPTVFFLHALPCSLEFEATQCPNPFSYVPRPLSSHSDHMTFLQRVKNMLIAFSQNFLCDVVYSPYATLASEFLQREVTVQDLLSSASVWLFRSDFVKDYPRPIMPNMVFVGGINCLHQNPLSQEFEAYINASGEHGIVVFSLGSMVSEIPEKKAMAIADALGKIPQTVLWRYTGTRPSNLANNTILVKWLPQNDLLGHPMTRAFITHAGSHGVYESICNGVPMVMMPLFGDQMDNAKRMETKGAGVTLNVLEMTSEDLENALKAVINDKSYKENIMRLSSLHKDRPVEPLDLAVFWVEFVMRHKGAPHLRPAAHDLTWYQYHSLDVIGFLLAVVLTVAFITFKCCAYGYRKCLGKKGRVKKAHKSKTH", "test": "UGT inhibition in suspension human hepatocytes", "type": "cell-based", "conditions": "UGT1A1, β‐Estradiol 3 μM, unbound"}, "recombinant SULT1A3": {"system": "recombinant SULT1A3", "test": "Recombinant SULT inhibition by ABT, SULT1A3", "type": "biochemical", "conditions": "1 mM ABT, raloxifene probe substrate, data not shown"}, "UGT1A3": {"target": "UGT1A3 (Homo sapiens, UniProt P35503)", "sequence (P35503 29-534)": "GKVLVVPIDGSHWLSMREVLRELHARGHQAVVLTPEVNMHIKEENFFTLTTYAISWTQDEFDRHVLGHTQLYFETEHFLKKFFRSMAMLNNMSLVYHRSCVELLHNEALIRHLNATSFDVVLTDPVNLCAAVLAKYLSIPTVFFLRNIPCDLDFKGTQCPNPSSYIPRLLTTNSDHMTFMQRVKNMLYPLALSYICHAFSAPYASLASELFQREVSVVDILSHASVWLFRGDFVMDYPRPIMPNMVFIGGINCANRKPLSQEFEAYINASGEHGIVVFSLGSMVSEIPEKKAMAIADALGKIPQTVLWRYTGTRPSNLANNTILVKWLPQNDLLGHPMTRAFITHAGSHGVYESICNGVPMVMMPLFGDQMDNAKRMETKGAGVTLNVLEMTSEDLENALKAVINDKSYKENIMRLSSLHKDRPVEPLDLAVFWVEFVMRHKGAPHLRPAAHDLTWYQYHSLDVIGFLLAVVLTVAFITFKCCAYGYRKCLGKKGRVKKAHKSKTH", "test": "UGT inhibition in suspension human hepatocytes", "type": "cell-based", "conditions": "read-out: Ki,u HHEPs; UGT1A3, CDCA 2 μM, unbound"}, "UGT2B7": {"target": "UGT2B7 (Homo sapiens, UniProt P16662)", "sequence (P16662 24-529)": "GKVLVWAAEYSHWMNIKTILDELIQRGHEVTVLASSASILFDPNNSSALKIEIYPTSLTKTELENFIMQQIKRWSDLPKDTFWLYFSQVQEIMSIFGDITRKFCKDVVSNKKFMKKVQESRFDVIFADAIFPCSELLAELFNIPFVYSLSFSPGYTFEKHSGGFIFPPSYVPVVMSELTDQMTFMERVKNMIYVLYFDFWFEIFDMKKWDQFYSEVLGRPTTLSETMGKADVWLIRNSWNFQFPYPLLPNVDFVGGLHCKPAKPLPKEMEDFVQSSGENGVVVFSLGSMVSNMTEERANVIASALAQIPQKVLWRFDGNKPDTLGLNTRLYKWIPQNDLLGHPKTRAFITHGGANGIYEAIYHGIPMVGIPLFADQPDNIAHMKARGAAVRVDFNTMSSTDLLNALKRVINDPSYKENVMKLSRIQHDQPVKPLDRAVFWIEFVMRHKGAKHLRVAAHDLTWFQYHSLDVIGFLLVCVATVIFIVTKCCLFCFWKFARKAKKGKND", "test": "UGT inhibition in suspension human hepatocytes", "type": "cell-based", "conditions": "read-out: Ki,u HHEPs; UGT2B7, Zidovudine 100 μM, unbound"}, "recombinant SULT1A1": {"system": "recombinant SULT1A1", "test": "Recombinant SULT inhibition by ABT, SULT1A1", "type": "biochemical", "conditions": "1 mM ABT, raloxifene probe substrate, data not shown"}, "UGT1A4": {"target": "UGT1A4 (Homo sapiens, UniProt P22310)", "sequence (P22310 29-534)": "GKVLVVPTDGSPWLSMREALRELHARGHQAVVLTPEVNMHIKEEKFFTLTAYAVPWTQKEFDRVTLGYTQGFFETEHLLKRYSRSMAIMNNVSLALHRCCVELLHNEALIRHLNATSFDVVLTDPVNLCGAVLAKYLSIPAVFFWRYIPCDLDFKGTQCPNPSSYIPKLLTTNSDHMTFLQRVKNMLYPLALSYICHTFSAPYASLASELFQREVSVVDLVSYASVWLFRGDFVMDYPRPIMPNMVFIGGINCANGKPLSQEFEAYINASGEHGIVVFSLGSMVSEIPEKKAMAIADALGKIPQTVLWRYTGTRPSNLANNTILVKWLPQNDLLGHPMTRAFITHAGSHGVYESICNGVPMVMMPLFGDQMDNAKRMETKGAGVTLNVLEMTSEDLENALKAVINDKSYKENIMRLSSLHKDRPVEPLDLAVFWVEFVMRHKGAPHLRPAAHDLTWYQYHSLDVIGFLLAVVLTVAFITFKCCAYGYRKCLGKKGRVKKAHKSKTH", "test": "UGT inhibition in suspension human hepatocytes", "type": "cell-based", "conditions": "read-out: Ki,u HHEPs; UGT1A4, TFP 1 μM, unbound"}, "recombinant SULT1C2": {"system": "recombinant SULT1C2", "test": "Recombinant SULT inhibition by ABT, SULT1C2", "type": "biochemical", "conditions": "1 mM ABT, raloxifene probe substrate, data not shown"}, "recombinant SULT1E1": {"system": "recombinant SULT1E1", "test": "Recombinant SULT inhibition by ABT, SULT1E1", "type": "biochemical", "conditions": "1 mM ABT, raloxifene probe substrate, data not shown"}, "UGT2B15": {"target": "UGT2B15 (Homo sapiens, UniProt P54855)", "sequence (P54855 24-530)": "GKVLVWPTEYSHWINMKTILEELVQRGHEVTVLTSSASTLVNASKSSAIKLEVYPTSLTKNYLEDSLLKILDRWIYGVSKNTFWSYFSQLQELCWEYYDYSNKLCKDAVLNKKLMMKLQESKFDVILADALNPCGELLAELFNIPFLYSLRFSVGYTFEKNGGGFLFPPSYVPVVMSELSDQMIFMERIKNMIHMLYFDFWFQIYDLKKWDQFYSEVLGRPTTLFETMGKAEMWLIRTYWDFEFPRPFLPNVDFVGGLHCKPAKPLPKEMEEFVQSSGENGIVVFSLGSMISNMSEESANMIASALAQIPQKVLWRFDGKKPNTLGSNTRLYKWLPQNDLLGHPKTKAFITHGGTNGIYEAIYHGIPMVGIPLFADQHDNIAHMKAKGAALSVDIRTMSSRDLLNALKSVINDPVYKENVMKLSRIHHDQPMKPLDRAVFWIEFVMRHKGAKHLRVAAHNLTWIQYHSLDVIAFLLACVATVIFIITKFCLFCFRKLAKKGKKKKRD", "test": "UGT inhibition in suspension human hepatocytes", "type": "cell-based", "conditions": "read-out: Ki,u HHEPs; UGT2B15, Oxazepam 10 μM, unbound"}, "UGT1A9": {"target": "UGT1A9 (Homo sapiens, UniProt O60656)", "sequence (O60656 26-530)": "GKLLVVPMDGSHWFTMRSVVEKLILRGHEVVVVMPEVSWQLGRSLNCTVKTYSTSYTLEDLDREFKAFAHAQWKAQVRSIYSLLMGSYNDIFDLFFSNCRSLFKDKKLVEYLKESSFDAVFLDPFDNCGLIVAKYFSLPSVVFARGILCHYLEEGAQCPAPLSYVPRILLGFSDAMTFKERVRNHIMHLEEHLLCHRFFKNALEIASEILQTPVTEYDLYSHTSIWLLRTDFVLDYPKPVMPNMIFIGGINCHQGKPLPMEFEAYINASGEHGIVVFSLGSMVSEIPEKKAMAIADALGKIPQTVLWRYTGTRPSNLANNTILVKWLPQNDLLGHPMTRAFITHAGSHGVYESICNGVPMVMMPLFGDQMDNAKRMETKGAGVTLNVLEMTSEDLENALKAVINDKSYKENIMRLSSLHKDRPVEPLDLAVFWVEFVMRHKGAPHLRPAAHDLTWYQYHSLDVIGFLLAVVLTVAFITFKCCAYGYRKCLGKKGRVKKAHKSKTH", "test": "UGT inhibition in suspension human hepatocytes", "type": "cell-based", "conditions": "read-out: Ki,u HHEPs; UGT1A9, Propofol 10 μM, unbound"}, "[8]": {"system": "CYP3A4 mRNA (marker of PXR)", "test": "mRNA induction in sandwich cultured hepatocytes", "type": "cell-based, human", "conditions": "RIS qualified donor HH1103, sandwich cultured hepatocytes, 48 h"}, "[9]": {"test": "Preliminary reaction phenotyping of palbociclib in hepatocytes", "type": "in vitro ADME", "conditions": "novel approach (manuscript under preparation)"}, "[10]": {"conditions": "Hμrel, 1'hydroxylation of midazolam"}}, "note": "Values joined by “and” are separate entries in the source; they are usually repeats but may differ in a detail not shown here. Equal entries are not always repeated. “Also recorded” adds a separate entry of the source."}
{"compound": "C=C[C@H]1C[N@@]2CC[C@H]1C[C@@H]2[C@@H](O)c1ccnc2ccc(OC)cc12", "note": "[quinidine]", "values": [{"measurement": "CYP2B6 induction (result in words)", "setting": "[1]", "result": "did not induce"}]}
{"compound": "O=C1CC[C@H](N2Cc3cc(N4CCN(CC5CCN(c6ccc([C@@H]7c8ccc(O)cc8CC[C@@H]7c7ccccc7)cc6)CC5)CC4)ccc3C2=O)C(=O)N1", "note": "[ARV-471]", "values": [{"measurement": "glucuronide metabolism of palbociclib", "setting": "[2]; Hμrel and TruVivo, 5 μM palbociclib, 20 μM ARV‐471", "result": "completely inhibited"}, {"measurement": "inhibition of metabolic clearance accounted for by glucuronide metabolism", "setting": "[2]; based on MS ionization and summed metabolite area ratios, 20 μM ARV‐471", "result": "up to 50%"}, {"measurement": "IC50", "setting": "SULT2A1 [3]", "result": "> 0.035", "unit": "mM"}, {"measurement": "increase in palbociclib exposure recapitulated from Clint inhibition", "setting": "[4]", "result": 50, "unit": "%"}, {"measurement": "direct inhibition of CYP3A activity", "setting": "CYP3A; [10]", "result": "no direct inhibition; also recorded: no direct or time‐dependent inhibition"}, {"measurement": "time‐dependent inhibition of CYP3A", "setting": "CYP3A; [10]", "result": "no direct or time‐dependent inhibition"}, {"measurement": "Emax, increase in midazolam activity (CYP3A induction)", "setting": "CYP3A; Hμrel, concentration and time‐dependent increase", "result": 3.8, "unit": "fold"}, {"measurement": "EC50", "setting": "CYP3A; human, Hμrel co-culture hepatocytes, probe midazolam (1'-hydroxylation)", "result": 0.00025, "unit": "mM"}, {"measurement": "increase in palbociclib exposure (area under the curve)", "setting": "[5]; co‐administration of palbociclib with ARV‐471, phase Ib", "result": "~ 50% and 50%"}, {"measurement": "adverse event with increased palbociclib exposure", "setting": "[5]; palbociclib with ARV‐471, phase Ib", "result": "grade 3/4 neutropenia"}, {"measurement": "IC50", "setting": "SULT2A1 [6]", "result": "> 0.035", "unit": "mM"}, {"measurement": "effect on palbociclib sulfation over the time course", "setting": "palbociclib sulfation", "result": "apparent activation"}]}
{"compound": "Nn1nnc2ccccc21", "note": "[ABT, Aminobenzotriazole]", "values": [{"measurement": "inhibition of SULT2B1", "setting": "recombinant SULT2B1", "result": "No significant inhibition"}, {"measurement": "inhibition of SULT1C4", "setting": "recombinant SULT1C4", "result": "No significant inhibition"}, {"measurement": "inhibition of SULT1B1", "setting": "recombinant SULT1B1", "result": "No significant inhibition"}, {"measurement": "inhibition of SULT2A1", "setting": "SULT2A1 [7]", "result": "No significant inhibition"}, {"measurement": "Ki,u HHEPs", "setting": "UGT1A6", "result": "No inhibition"}, {"measurement": "Ki,u HHEPs", "setting": "UGT1A1", "result": "No inhibition"}, {"measurement": "inhibition of SULT1A3", "setting": "recombinant SULT1A3", "result": "No significant inhibition"}, {"measurement": "Ki", "setting": "UGT1A3", "result": 6.03, "unit": "mM"}, {"measurement": "Ki", "setting": "UGT2B7", "result": 5.45, "unit": "mM"}, {"measurement": "inhibition of SULT1A1", "setting": "recombinant SULT1A1", "result": "No significant inhibition"}, {"measurement": "Ki", "setting": "UGT1A4", "result": 2.52, "unit": "mM"}, {"measurement": "inhibition of SULT1C2", "setting": "recombinant SULT1C2", "result": "No significant inhibition"}, {"measurement": "inhibition of SULT1E1", "setting": "recombinant SULT1E1", "result": "No significant inhibition"}, {"measurement": "Ki", "setting": "UGT2B15", "result": "> 20", "unit": "mM"}, {"measurement": "Ki", "setting": "UGT1A9", "result": 4.58, "unit": "mM"}]}
{"compound": "CC(=O)N1CCN(c2ccc(OCC3COC(Cn4ccnc4)(c4ccc(Cl)cc4Cl)O3)cc2)CC1", "note": "(stereo not shown) [ketoconazole]", "values": [{"measurement": "CYP3A4 induction Emax", "setting": "[8]", "result": 2, "unit": "fold"}]}
{"compound": "CC(=O)c1c(C)c2cnc(Nc3ccc(N4CCNCC4)cn3)nc2n(C2CCCC2)c1=O", "note": "[palbociclib]", "values": [{"measurement": "Clint at 5 μM compared with 0.045 μM", "setting": "[2]; co-culture hepatocytes, suggesting saturation of metabolic clearance", "result": "reduced"}, {"measurement": "share of palbociclib clearance by glucuronidation", "setting": "[9]", "result": "25%–30%"}]}
